Assay results: ChEMBL document CHEMBL1134392, “Novel p-arylthio cinnamides as antagonists of leukocyte function-associated antigen-1/intracellular adhesion molecule-1 interaction. 2. Mechanism of inhibition and structure-based improvement of pharmaceutical properties” (J Med Chem, 2001)
Converted amounts (≈) assume the structure as drawn.

Tests used:
[1] = target: T1, Intercellular adhesion molecule (ICAM-1), Integrin alpha-L/beta-2 (Homo sapiens, UniProt P05107+P20701)
[2] = target: T1, Intercellular adhesion molecule (ICAM-1), Integrin alpha-L/beta-2; assay: Inhibition of JY-8 cell adhesion via leukocyte function associated antigen 1 (LFA-1) to ICAM-1; format: cell-based
[3] = Half life was determined after intravenous administration; format: ADME, organism-based; conditions: in vivo
[4] = Bioavailability was evaluated in rats; format: ADME, organism-based; conditions: rat, in vivo
Rattus norvegicus = species on record: Rattus norvegicus; assay: Pharmacokinetic parameter was evaluated in rats which is represented as Vbeta; format: ADME, organism-based; conditions: in vivo
[5] = solubility in rats; format: ADME
Summary of the method: (§1)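 Excess solid removed by filtration. The saturated solution was diluted and drug concentration measured by UV spectrophotometry.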

[6] = AUC(area under curve) was determined after intravenous administration in rats; format: ADME, organism-based; conditions: rat, plasma
[7] = Dissociation constant was determined; format: physicochemical
[8] = Pharmacokinetic parameter was evaluated after oral administration of 5 mg/kg; range (4-8); format: ADME, organism-based; set-up: dose 5 mg/kg, route oral; conditions: in vivo
[9] = solubility was determined; format: physicochemical
Summary of the method: as §1

[10] = Pharmacokinetic parameter was evaluated which is represented as AUC when administered orally a dose of 5 mg/kg; range (4.2-8.8); format: ADME, organism-based; set-up: dose 5 mg/kg, route oral; conditions: in vivo, po
[11] = target: T1, Intercellular adhesion molecule (ICAM-1), Integrin alpha-L/beta-2; remark: listed apart in the source
[12] = Mean Cmax in rats after 5 mg/kg oral dose, range (0.4-0.8); format: ADME, organism-based; set-up: dose 5 mg/kg, route oral; conditions: rat, in vivo
[13] = Half life when administered 5 mg/kg orally; range (4.1-5.5); format: ADME, organism-based; set-up: dose 5 mg/kg; conditions: in vivo, po
[14] = target: Integrin alpha-L (Homo sapiens); assay: Binding affinity to leukocyte function associated antigen 1 (LFA-1) I domain by NMR
[15] = target: T1, Intercellular adhesion molecule (ICAM-1), Integrin alpha-L/beta-2; assay: Inhibition of JY-8 cell adhesion via leukocyte function associated antigen 1 (LFA-1) to ICAM-1, range (370-470); format: cell-based
[16] = target: T1, Intercellular adhesion molecule (ICAM-1), Integrin alpha-L/beta-2; assay: Inhibition of JY-8 cell adhesion via leukocyte function associated antigen 1 (LFA-1) to ICAM-1, range (110-140)
[17] = target: T1, Intercellular adhesion molecule (ICAM-1), Integrin alpha-L/beta-2; assay: Inhibition of JY-8 cell adhesion via leukocyte function associated antigen 1 (LFA-1) to ICAM-1, range (30-60); format: cell-based
[18] = target: T1, Intercellular adhesion molecule (ICAM-1), Integrin alpha-L/beta-2; assay: Inhibition of JY-8 cell adhesion via leukocyte function associated antigen 1 (LFA-1) to ICAM-1, range (90-100); format: cell-based
[19] = Pharmacokinetic parameter was evaluated which is represented as AUC when administered 5 mg/kg intravenously; range (2.1-2.3); format: ADME, organism-based; set-up: dose 5 mg/kg, route intravenous; conditions: in vivo, iv
[20] = Pharmacokinetic parameter was evaluated after oral administration of 5 mg/kg; range (0.2-1); format: ADME, organism-based; set-up: dose 5 mg/kg, route oral; conditions: in vivo
[21] = Pharmacokinetic parameter was evaluated which is represented as Vbeta; range (0.9-6); format: ADME
[22] = Half life when administered 5 mg/kg orally; range (0.99-1.14); format: ADME, organism-based; set-up: dose 5 mg/kg; conditions: in vivo, po
[23] = Half life when administered intravenously; range (0.3-1.79); format: ADME, organism-based; conditions: in vivo, iv
[24] = Bioavailability was evaluated after oral administration of 5 mg/kg; range (8.7-15.8); format: ADME, organism-based; conditions: eutheria, in vivo
[25] = Pharmacokinetic parameter was evaluated which is represented as AUC when administered 5 mg/Kg orally; range (0.19-0.35); format: ADME; conditions: in vivo, po
[26] = Mean Cmax in rats after 5 mg/kg oral dose, range (0.17-0.20); format: ADME, organism-based; set-up: dose 5 mg/kg, route oral; conditions: rat, in vivo
[27] = target: T1, Intercellular adhesion molecule (ICAM-1), Integrin alpha-L/beta-2; assay: Inhibition of JY-8 cell adhesion via leukocyte function associated antigen 1 (LFA-1) to ICAM-1, range (120-140); format: cell-based
[28] = target: T1, Intercellular adhesion molecule (ICAM-1), Integrin alpha-L/beta-2; assay: Inhibition of JY-8 cell adhesion via leukocyte function associated antigen 1 (LFA-1) to ICAM-1, range (320-350); format: cell-based
[29] = target: T1, Intercellular adhesion molecule (ICAM-1), Integrin alpha-L/beta-2; assay: Inhibition of JY-8 cell adhesion via leukocyte function associated antigen 1 (LFA-1) to ICAM-1, range (100-110); format: cell-based

T1 sequence (P20701 whole entry): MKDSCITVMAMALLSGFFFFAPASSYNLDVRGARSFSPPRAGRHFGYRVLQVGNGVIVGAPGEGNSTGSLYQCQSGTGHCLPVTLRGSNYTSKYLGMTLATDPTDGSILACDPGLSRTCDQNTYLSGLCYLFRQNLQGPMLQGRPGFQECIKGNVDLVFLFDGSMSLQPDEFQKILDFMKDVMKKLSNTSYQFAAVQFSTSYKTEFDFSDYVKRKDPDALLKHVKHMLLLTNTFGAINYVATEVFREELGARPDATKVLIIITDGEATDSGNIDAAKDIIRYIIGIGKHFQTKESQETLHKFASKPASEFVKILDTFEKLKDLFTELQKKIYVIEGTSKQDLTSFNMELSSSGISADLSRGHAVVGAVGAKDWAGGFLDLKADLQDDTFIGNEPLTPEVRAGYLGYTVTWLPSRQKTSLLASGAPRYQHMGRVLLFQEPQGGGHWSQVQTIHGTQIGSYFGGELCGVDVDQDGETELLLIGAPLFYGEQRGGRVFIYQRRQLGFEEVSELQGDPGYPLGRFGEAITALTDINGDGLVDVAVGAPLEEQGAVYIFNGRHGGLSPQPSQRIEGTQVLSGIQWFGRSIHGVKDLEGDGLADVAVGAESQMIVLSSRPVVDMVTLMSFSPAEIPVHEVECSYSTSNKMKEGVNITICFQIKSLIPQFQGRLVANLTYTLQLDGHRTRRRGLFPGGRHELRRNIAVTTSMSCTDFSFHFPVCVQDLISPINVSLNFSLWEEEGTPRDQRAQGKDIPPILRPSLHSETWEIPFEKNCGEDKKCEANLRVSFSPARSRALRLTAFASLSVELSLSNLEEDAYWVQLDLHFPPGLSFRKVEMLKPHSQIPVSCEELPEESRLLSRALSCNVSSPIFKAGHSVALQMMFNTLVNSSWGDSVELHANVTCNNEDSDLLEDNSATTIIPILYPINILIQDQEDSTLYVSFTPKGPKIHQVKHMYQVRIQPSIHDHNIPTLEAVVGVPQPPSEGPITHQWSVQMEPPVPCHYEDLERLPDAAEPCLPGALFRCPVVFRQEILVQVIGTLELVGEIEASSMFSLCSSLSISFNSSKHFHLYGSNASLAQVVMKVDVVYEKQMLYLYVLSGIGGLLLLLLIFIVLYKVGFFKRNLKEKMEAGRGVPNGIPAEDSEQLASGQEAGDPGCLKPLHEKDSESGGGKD
T1 sequence (P05362 whole entry, further chain): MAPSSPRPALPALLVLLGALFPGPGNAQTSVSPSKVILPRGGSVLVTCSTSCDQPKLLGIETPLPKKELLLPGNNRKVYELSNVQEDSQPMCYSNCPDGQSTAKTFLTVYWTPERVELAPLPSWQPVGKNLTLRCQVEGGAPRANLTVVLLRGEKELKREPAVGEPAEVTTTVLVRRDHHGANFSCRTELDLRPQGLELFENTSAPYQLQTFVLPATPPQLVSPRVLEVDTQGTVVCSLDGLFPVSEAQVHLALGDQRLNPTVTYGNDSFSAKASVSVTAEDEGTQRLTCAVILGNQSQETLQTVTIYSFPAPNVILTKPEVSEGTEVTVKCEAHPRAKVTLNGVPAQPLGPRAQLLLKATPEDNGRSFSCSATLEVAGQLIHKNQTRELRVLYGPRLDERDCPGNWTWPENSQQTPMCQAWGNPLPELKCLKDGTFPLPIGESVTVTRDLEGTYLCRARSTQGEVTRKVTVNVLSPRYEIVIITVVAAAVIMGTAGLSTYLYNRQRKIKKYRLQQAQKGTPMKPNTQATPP
T1 sequence (P05107 whole entry): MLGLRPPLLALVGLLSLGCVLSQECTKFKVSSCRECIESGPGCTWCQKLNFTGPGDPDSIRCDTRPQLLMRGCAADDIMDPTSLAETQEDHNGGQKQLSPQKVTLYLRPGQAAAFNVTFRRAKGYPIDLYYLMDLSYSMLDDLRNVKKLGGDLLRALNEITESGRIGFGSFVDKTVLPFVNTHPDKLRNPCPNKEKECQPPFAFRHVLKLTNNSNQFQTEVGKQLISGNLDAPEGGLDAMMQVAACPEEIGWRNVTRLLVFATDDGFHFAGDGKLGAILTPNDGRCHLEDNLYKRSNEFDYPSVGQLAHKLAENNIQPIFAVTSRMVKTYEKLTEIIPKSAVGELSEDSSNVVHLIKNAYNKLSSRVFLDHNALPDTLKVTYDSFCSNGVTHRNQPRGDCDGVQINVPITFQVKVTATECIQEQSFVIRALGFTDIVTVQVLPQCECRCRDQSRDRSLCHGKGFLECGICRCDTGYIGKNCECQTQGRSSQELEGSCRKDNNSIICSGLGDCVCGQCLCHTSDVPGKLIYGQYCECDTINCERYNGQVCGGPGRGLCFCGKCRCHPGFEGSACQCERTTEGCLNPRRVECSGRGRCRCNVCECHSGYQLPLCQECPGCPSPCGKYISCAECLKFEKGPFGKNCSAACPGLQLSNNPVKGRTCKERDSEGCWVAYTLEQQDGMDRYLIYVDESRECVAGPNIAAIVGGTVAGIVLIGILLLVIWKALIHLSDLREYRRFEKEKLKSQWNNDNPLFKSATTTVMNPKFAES

## CC(=O)N1CCN(C(=O)/C=C/c2ccc(Sc3cc4[nH]c(O)nc4cc3Cl)c(Cl)c2)CC1
[1]
  IC50: 0.79 µM

## CCOc1c(Sc2ccc(/C=C/C(=O)N3CCN(C(C)=O)CC3)cc2Cl)cc(Cl)c2cccnc12
[2]
  IC50: 0.58 µM

## CC(=O)N1CCN(C(=O)/C=C/c2ccc(Sc3ccccc3C(C)C)c([N+](=O)[O-])c2)CC1 [A-286982]
[3]
  half-life: 24 min
[4]
  bioavailability: 0%
Rattus norvegicus
  Vbeta: 2 kg⁻¹
[5]
  solubility: 0.9 µg/mL (≈ 1.98 µM)
[6]
  AUC: 1900 ng·h/mL

## Nc1ccc(Sc2ccc3ccccc3c2Cl)c(Cl)c1
[7]
  Kd: < 20 µM
[2]
  IC50: 2.3 µM

## CC(=O)N1CCN(C(=O)/C=C/c2ccc(Sc3ccc4[nH]ccc4c3)c(Cl)c2)CC1
[8]
  Tmax: 360 min
[9]
  solubility: 0.8 µg/mL (≈ 1.82 µM)
[10]
  AUC: 5800 ng·h/mL
[11]
  IC50: 0.02 µM
[12]
  Cmax: 600 ng/mL
[13]
  half-life: 282 min

## CC(=O)N1CCN(C(=O)/C=C/c2ccc(Sc3cccc4ccn(C)c34)c(Cl)c2)CC1
[2]
  IC50: 0.07 µM

## Cn1ccc2ccccc21
[14]
  Kd: 1400 µM

## CC(=O)N1CCN(C(=O)/C=C/c2ccc(Sc3ccc4c(c3)OCC(C(=O)N(C)C)O4)c(Cl)c2)CC1 (stereo unspecified)
[2]
  IC50: 0.51 µM

## CC(=O)N1CCN(C(=O)/C=C/c2ccc(Sc3ccc4c(c3)OCC(C(=O)O)O4)c(Cl)c2)CC1 (stereo unspecified)
[2]
  IC50: 1.2 µM

## CC(=O)N1CCN(C(=O)/C=C/c2ccc(Sc3ccc4[nH]cc(CN(C)C)c4c3)c(Cl)c2)CC1
[15]
  IC50: 0.42 µM

## CC(=O)N1CCN(C(=O)/C=C/c2ccc(Sc3ccc4c(c3)OCO4)c(Cl)c2)CC1
[16]
  IC50: 0.12 µM

## COCCn1ccc2cc(Sc3ccc(/C=C/C(=O)N4CCN(C(C)=O)CC4)cc3Cl)ccc21
[17]
  IC50: 0.06 µM

## CCOc1c(Sc2ccc(/C=C/C(=O)N3CCN(C(C)=O)CC3)cc2Cl)ccc2c1OCCO2
[18]
  IC50: 0.1 µM

## CC(=O)N1CCN(C(=O)/C=C/c2ccc(Sc3ccc4c(c3)OCCO4)c(Cl)c2)CC1
[17]
  IC50: 0.04 µM
[19]
  AUC: 2200 ng·h/mL
[20]
  Tmax: 30 min
[9]
  solubility: 4.1 µg/mL (≈ 8.93 µM)
[21]
  Vbeta: 3 kg⁻¹
[22]
  half-life: 66 min
[23]
  half-life: 33 min
[24]
  bioavailability: 12.4%
[25]
  AUC: 280 ng·h/mL
[26]
  Cmax: 190 ng/mL

## CCn1ccc2cccc(Sc3ccc(/C=C/C(=O)N4CCN(C(C)=O)CC4)cc3Cl)c21
[27]
  IC50: 0.13 µM

## CC(=O)N1CCN(C(=O)/C=C/c2ccc(Sc3ccc4c(ccn4C)c3)c(Cl)c2)CC1
[2]
  IC50: 0.02 µM

## CC(=O)N1CCN(C(=O)/C=C/c2ccc(Sc3ccc4c(c3)OCC(CO)O4)c(Cl)c2)CC1 (stereo unspecified)
[2]
  IC50: 0.02 µM

## CC(=O)N1CCN(C(=O)/C=C/c2ccc(Sc3ccc4c(ccn4CC(=O)O)c3)c(Cl)c2)CC1
[28]
  IC50: 0.33 µM

## c1ccc2c(c1)OCCO2
[14]
  Kd: 10000 µM

## CC(=O)N1CCN(C(=O)/C=C/c2ccc(Sc3ccc4cc[nH]c4c3)c(Cl)c2)CC1
[2]
  IC50: 0.15 µM

## CCn1cc(CN(C)C)c2cccc(Sc3ccc(/C=C/C(=O)N4CCN(C(C)=O)CC4)cc3Cl)c21
[29]
  IC50: 0.1 µM

## c1ccc2nsnc2c1 [BENZO[1,2,5]THIADIAZOLE]
[14]
  Kd: 8000 µM
